From ChEMBL document CHEMBL1149288, “Effects of substitution on the pyrrole N atom in derivatives of tetrahydronaltrindole, tetrahydrooxymorphindole, and a related 4,5-epoxyphenylpyrrolomorphinan” (J Med Chem, 2004)
Activity calls are given as the source filed them. The calls are words filed in the database; no cut-off is given here.

Columns and labels:
[1] = molecular target: T1, Kappa-type opioid receptor (Homo sapiens, UniProt P41145); experiment: Activity at human recombinant kappa opioid receptor expressed in CHO cells by [35S]GTPgammaS binding assay; type: functional, cell-based
Outline: (§1)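 Human recombinant opioid receptors expressed in CHO cells. Agonist-stimulated [35S]GTPγS binding was measured and efficacy was referenced to DAMGO (MOR) or U69593 (KOR). Values are means of five or six experiments.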

Mu-type opioid receptor [2] = molecular target: T2, Mu-type opioid receptor (Homo sapiens, UniProt P35372); experiment: Displacement of [3H]DAMGO from human recombinant mu opioid receptor expressed in CHO cells; type: cell-based
Outline: (§2)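 Radioligand displacement was run on human recombinant receptors expressed in CHO cells. The labels were [3H]DAMGO for MOR and [3H]U69593 for KOR. Values are the mean of two experiments, each in triplicate.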

[3] = molecular target: T1, Kappa-type opioid receptor; experiment: Activity at human recombinant kappa opioid receptor expressed in CHO cells by [35S]GTP-gamma-S binding assay relative to U69593; type: functional, cell-based; outline: as §1
[4] = molecular target: T1, Kappa-type opioid receptor; experiment: Displacement of [3H]U-69593 from human recombinant kappa opioid receptor expressed in CHO cells; type: cell-based; outline: as §2
Mu-type opioid receptor [5] = molecular target: T2, Mu-type opioid receptor; experiment: Activity at human recombinant mu opioid receptor expressed in CHO cells by [35S]GTP-gamma-S binding assay; type: functional, cell-based; outline: as §1
[6] = molecular target: T3, Delta-type opioid receptor (Homo sapiens, UniProt P41143); settings: CHO
Mus musculus [7] = experiment: Antagonism of SNC80-induced antinociceptive effect in mouse assessed by phenylquinone-induced abdominal stretch assay at 3 mg/kg, sc; type: functional, Abdomen; design: scale not given: the % may be the effect or the level left; settings: route subcutaneous
Outline: (§3)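 Mouse phenylquinone (PPQ) abdominal stretch assay. The test compound was given sc, and its antagonism of SNC80-induced antinociception was scored as percent antagonism of the agonist effect.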

Rattus norvegicus = experiment: Prevention of SNC80-induced convulsions in Sprague-Dawley rat at 10 mg/kg, sc administered 20 mins before SNC80; type: functional, organism-based; design: dose 10 mg/kg
Outline: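 The test compound was given at 10 mg/kg sc 20 min before SNC80 (32 mg/kg), and prevention of SNC80-mediated convulsions was scored.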

Mus musculus [8] = experiment: Antagonism of SNC80-induced antinociceptive effect in mouse assessed by phenylquinone-induced abdominal stretch assay at 10 mg/kg, sc; type: functional, Abdomen; design: scale not given: the % may be the effect or the level left; settings: route subcutaneous; outline: as §3
[9] = molecular target: T3, Delta-type opioid receptor; experiment: Displacement of [3H]Cl-DPDPE from human recombinant delta opioid receptor expressed in CHO cells; type: cell-based
Mu-type opioid receptor [10] = molecular target: T2, Mu-type opioid receptor; experiment: Activity at human recombinant mu opioid receptor expressed in CHO cells by [35S]GTPgammaS binding assay relative to DAMGO; type: functional, cell-based; outline: as §1
Mus musculus [11] = species on record: Mus musculus; experiment: Reversal of 1'-benzyl-6,7-didehydro-3,14-dihydroxy-4,5alpha-epoxy-17-methyl-4',5',6',7'-tetrahydroindolo[2',3':6,7]morphinan-induced antinociceptive activity in mouse; type: functional
Mus musculus [12] = experiment: Antagonism of 1'-benzyl-6,7-didehydro-3,14-dihydroxy-4,5alpha-epoxy-17-methyl-4',5',6',7'-tetrahydroindolo[2',3':6,7]morphinan-induced antinociceptive activity in mouse at 30 mg/kg, sc; type: functional; design: scale not given: the % may be the effect or the level left; settings: route subcutaneous
Mus musculus [13] = experiment: Antagonism of SNC80-induced antinociceptive effect in sc dosed mouse assessed by phenylquinone-induced abdominal stretch assay; type: functional, organism-based; settings: Abdomen; outline: as §3
Mus musculus [14] = experiment: Reversal of SNC80-induced antinociceptive effect in mouse assessed by phenylquinone-induced abdominal stretch assay at […], icv administered 24 hrs before SNC80; type: functional, Abdomen
Mus musculus [15] = experiment: Antinociceptive activity in sc dosed mouse; type: functional
Outline: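 Antinociception was measured in the mouse PPQ-induced abdominal stretch assay after sc dosing.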

Mus musculus [16] = experiment: Antagonism of SNC80-induced antinociceptive effect in mouse assessed by phenylquinone-induced abdominal stretch assay at 1 mg/kg, sc; type: functional, Abdomen; design: scale not given: the % may be the effect or the level left; settings: route subcutaneous; outline: as §3

T1 sequence (P41145 whole entry): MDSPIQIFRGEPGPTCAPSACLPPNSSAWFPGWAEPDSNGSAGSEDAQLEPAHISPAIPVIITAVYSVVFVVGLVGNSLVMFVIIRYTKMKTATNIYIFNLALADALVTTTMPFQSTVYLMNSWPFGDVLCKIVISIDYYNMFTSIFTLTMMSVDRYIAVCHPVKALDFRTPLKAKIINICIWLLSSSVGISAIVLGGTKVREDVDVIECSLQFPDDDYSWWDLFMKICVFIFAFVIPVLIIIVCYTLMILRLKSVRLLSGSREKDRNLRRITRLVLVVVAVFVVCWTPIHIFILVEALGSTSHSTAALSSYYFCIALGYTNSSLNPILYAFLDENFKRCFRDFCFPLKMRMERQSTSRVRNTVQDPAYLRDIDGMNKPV
T2 sequence (P35372 whole entry): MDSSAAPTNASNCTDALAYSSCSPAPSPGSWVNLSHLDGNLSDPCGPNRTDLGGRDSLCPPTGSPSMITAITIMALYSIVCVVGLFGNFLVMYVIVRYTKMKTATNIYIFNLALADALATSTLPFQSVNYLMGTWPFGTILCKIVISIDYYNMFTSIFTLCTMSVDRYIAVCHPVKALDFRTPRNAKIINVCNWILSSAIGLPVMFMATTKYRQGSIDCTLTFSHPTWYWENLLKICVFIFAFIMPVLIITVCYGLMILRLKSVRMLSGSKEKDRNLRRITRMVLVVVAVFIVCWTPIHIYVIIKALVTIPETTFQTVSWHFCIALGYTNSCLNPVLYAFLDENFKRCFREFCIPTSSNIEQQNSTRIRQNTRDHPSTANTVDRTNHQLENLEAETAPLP
T3 sequence (P41143 whole entry): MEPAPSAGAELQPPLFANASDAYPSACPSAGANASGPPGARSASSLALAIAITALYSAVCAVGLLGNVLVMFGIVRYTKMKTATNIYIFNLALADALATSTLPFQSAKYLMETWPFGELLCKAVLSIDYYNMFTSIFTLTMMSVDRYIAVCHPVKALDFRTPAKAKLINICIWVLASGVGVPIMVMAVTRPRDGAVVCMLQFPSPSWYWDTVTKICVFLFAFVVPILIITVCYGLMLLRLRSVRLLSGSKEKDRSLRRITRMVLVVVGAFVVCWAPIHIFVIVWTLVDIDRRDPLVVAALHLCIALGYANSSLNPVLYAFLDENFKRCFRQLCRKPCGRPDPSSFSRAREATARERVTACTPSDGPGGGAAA

Row | Compound | EC50 [1] [nM] | Ki (Mu-type opioid receptor [2]) [nM] | Activity [3] [%] | Ki [4] [nM] | Ke (Mu-type opioid receptor [5]) [nM] | Ke [1] [nM] | EC50 (Mu-type opioid receptor [5]) [nM] | Activity (Mu-type opioid receptor [10]) [%] | further results
1 | CCn1c2c(c3c1[C@@H]1Oc4c(O)ccc5c4[C@@]14CCN(CC1CC1)C(C5)[C@]4(O)C3)CCCC2 | 14.3 | 5.06 | 63 | 7.38 | 5.32 | – | – | – | –
2 | Oc1ccc2c3c1O[C@H]1c4c(c5c(n4CCc4ccccc4)CCCC5)C[C@@]4(O)C(C2)N(CC2CC2)CC[C@]314 | 13.8 | 7.46 | 76 | – | 5.66 | – | – | – | –
3 | Oc1ccc2c3c1O[C@H]1c4c(c5c(n4Cc4ccccc4)CCCC5)C[C@@]4(O)C(C2)N(CC2CC2)CC[C@]314 | – | 5.39 | – | 6.29 | 8.13 | 49.8 | – | – | Ke [6]: 2.23 nM; Activity (Mus musculus [7]): 54%; Activity (Rattus norvegicus): Active; Activity (Mus musculus [8]): 54%; Ki [9]: 2.94 nM
4 | CN1CC[C@]23c4c5ccc(O)c4O[C@H]2c2c(c4c(n2C)CCCC4)C[C@@]3(O)C1C5 | 97.2 | – | 69 | 89.1 | – | – | 222 | 39 | –
5 | CN1CC[C@]23c4c5ccc(O)c4O[C@H]2c2c(c4c(n2CCc2ccccc2)CCCC4)C[C@@]3(O)C1C5 | 131 | 15.4 | 76 | 163 | – | – | 175 | 71 | –
6 | Cn1c2c(c3c1[C@@H]1Oc4c(O)ccc5c4[C@@]14CCN(CC1CC1)[C@H](C5)[C@]4(O)C3)CCCC2 | – | 5.76 | – | 4.11 | 4.3 | 12.2 | – | – | –
7 | CCn1cc(-c2ccccc2)c2c1[C@@H]1Oc3c(O)ccc4c3[C@@]13CCN(CC1CC1)C(C4)[C@]3(O)C2 | – | 8.75 | – | 24.3 | 10.7 | 44 | – | – | Ke [6]: 0.72 nM; Ki [9]: 2.95 nM
8 | Oc1ccc2c3c1O[C@H]1c4c(c5c(n4CC4CCCCC4)CCCC5)C[C@@]4(O)C(C2)N(CC2CC2)CC[C@]314 | 54.3 | 18.5 | 84 | 24.9 | 11.6 | – | – | – | –
9 | O=C1CC[C@@]2(O)[C@H]3Cc4ccc(O)c5c4[C@@]2(CCN3CC2CC2)[C@H]1O5 [NALTREXONE] | – | – | – | – | – | – | – | – | AD50 (Mus musculus [11]): 0.02 mg/kg
10 | Oc1ccc2c3c1O[C@H]1c4[nH]c5ccccc5c4C[C@@]4(O)[C@@H](C2)N(CC2CC2)CC[C@]314 [NALTRINDOLE] | – | – | – | – | – | – | – | – | Activity (Mus musculus [12]): 40%
11 | Cn1cc(-c2ccccc2)c2c1[C@@H]1Oc3c(O)ccc4c3[C@@]13CCN(CC1CC1)C(C4)[C@]3(O)C2 | – | 7.6 | – | 18.5 | 4.04 | 34.1 | – | – | Ke [6]: 0.62 nM; Ki [9]: 3.35 nM
12 | Oc1ccc2c3c1O[C@H]1c4c(c5c(n4CC4CC4)CCCC5)C[C@@]4(O)C(C2)N(CC2CC2)CC[C@]314 | – | 2.52 | – | 2.51 | – | 11.8 | – | – | –
13 | CN1CC[C@]23c4c5ccc(O)c4O[C@H]2c2c(c4c(n2CC2CCCCC2)CCCC4)C[C@@]3(O)C1C5 | 153 | 17.9 | 85 | 262 | – | – | 130 | 57 | –
14 | CCn1c2c(c3c1[C@@H]1Oc4c(O)ccc5c4[C@@]14CCN(C)C(C5)[C@]4(O)C3)CCCC2 | 98.2 | 25.8 | 66 | 168 | – | – | 175 | 41 | –
15 | CN1CC[C@]23c4c5ccc(O)c4O[C@H]2c2c(c4c(n2Cc2ccccc2)CCCC4)C[C@@]3(O)C1C5 | 1750 | 88.9 | 43 | 289 | – | – | 732 | 44 | Activity (Mus musculus [13]): inactive; Activity (Mus musculus [14]): >50%; ED50 (Mus musculus [15]): 5.1 mg/kg
16 | Oc1ccc2c3c1O[C@H]1c4c(c5ccccc5n4Cc4ccccc4)C[C@@]4(O)C(C2)N(CC2CC2)CC[C@]314 | – | – | – | – | – | – | – | – | Activity (Mus musculus [16]): 57%
